# Screens deposited in PubChem BioAssay by several laboratories.
# A selection: hits, their analogues and other compounds. The true share with any hit is near 1.6%.
# p-CIP stab down = p/CIP-EGFP fusion destabilizers, primary screen, fluorescence, F442A cells | Q05BA5 | 16 h | decrease of EGFP signal, % at 10 µM | 290,000 tested, 0.01% active | AID 1984, 2009;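 active = EGFP signal decrease of at least 30% at 10 µM or well 3 SD below plate mean, unless failing retest; inactive = the rest, including hits failing retest or dose response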
# Target sequence (Q05BA5 1-1403): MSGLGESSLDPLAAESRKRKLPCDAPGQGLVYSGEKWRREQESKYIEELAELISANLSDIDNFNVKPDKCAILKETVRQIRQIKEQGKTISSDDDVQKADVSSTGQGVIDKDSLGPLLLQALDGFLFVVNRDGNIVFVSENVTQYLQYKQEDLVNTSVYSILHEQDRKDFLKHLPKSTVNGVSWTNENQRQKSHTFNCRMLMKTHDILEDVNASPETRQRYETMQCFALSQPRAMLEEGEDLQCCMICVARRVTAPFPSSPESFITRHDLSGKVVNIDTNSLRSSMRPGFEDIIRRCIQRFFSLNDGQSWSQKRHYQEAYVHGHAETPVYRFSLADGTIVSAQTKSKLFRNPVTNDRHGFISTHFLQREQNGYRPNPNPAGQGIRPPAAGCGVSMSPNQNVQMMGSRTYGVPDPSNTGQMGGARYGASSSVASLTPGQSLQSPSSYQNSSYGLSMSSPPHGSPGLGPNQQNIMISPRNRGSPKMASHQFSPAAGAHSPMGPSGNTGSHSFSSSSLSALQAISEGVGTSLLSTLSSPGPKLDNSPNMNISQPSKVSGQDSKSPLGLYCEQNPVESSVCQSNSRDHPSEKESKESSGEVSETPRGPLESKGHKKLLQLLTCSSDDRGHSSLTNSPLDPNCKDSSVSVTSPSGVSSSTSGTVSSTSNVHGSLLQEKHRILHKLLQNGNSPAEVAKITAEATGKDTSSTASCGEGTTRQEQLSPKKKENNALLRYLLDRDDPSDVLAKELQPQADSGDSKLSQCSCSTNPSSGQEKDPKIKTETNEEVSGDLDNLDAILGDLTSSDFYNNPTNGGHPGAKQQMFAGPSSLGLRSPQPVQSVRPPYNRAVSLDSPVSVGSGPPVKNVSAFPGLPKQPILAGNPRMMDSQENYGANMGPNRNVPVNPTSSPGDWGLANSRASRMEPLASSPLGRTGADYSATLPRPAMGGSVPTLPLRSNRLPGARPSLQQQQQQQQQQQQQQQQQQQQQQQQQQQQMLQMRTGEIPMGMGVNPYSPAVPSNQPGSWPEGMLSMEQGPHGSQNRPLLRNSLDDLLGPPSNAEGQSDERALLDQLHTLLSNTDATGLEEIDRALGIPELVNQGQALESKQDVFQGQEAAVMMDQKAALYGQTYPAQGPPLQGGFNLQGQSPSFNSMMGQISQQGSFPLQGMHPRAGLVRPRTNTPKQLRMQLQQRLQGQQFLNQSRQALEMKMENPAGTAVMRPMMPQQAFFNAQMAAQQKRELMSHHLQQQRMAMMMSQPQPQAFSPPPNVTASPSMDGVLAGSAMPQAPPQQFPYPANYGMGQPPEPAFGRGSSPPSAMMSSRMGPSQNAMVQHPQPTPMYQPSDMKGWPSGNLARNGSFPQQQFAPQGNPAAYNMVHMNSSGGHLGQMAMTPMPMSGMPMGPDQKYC
# SKN-1 inh = suppressors of acrylamide-induced Pgst-4::GFP reporter in worms, primary screen, SKN-1 inhibitor project, whole organism, uHTS, GFP/RFP fluorescence ratio, strain VP596; C. elegans VP596 Pgst-4::GFP/RFP ratio, 24 h; inhibition, % at 21.8 µM; 360,000 tested, 0.49% active; AID 624304, 2012;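 active = interference check ratio from 0.5 to 1.5 plus GFP to RFP signal ratio inhibition reaching or exceeding a fixed threshold, cut at about 30% in these data, passing the limit was not always enough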
# MT1-MMP act inh = blockers of MT1-MMP proenzyme processing, primary screen, HT1080 RFP-PRO-GFP cells, GFP/RFP fluorescence. Matrix metalloproteinase-14 (Homo sapiens), P50281. GFP/RFP ratio fluorescence, overnight; percent of plate control window, DMSO zero. GFP/RFP ratio change, % at 20 µM. 360,000 tested, 0.061% active;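 active = GFP/RFP ratio change of at least 30% with cell ATP level not reduced by more than half and red fluorescence within 50% of control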
#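 Assay system: HT1080 RFP-PRO-GFP cells | Dosing: 20 µM single dose, 1% DMSO | Incubation: Cells overnight before dosing, compound overnight, 37 °C, 5% CO2 | Evaluation: GFP/RFP fluorescence ratio | Control set: DMSO-only wells and HT1080 RFP-L50D-GFP cell wells as references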
# MsrA inhibitor = bovine MsrA enzyme inhibitors, primary screen, biochemical, absorbance, HTS; Methionine sulfoxide reductase A (Bos taurus); purified bovine MsrA, absorbance read-out; inhibition, % at 15.5 µM; 360,000 tested, 0.75% active;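 also: 0% = vehicle wells with enzyme and 100% = reference inhibitor wells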
# MsrA act = bovine MsrA enzyme activators, primary screen, biochemical, absorbance, HTS; Methionine sulfoxide reductase A (Bos taurus); purified bovine MsrA, absorbance read-out; activation, % at 10.6 µM; 360,000 tested, 0.3% active; AID 602163, 2012; in the data active = activation above about 7.5%;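 also: 0% = vehicle and 100% = reference activator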
# MsrA conf = bovine MsrA inhibitors, retest, confirmation, biochemical, absorbance, HTS; shares compounds with MsrA inhibitor; purified bovine MsrA, absorbance read-out; inhibition, % at 15.5 µM; 2,300 tested, 41% active;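 also: coupled to thioredoxin reductase with NADPH and selenocystamine and DMSO as substrate; 0% = vehicle only and 100% = full effect of reference inhibitor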
# An asterisk follows results filed as active; . = not tested or not shown; ! = a repeat was not active. Rule as the data show it, unless noted: active = inhibition above about 4.5%; inactive = the rest.
SMILES,p-CIP stab down,SKN-1 inh,MT1-MMP act inh,MsrA inhibitor,MsrA act,MsrA conf
CCOC(=O)Nc1cc(=O)c([N+](=O)[O-])c(N)[nH]1,.,.,.,2.3,.,.
CNC12CCc3cc(OC)c(OC)c(c31)-c1cc3c(cc1C2)OCO3 (stereo not drawn),.,.,.,-0.4,.,.
CN(CC(=O)Nc1ccc(N2CCOCC2)cc1)C(=O)c1cc2c(s1)CCCC2,.,-5.1,3.1,0.7,-2.3,.
C=CCN=C1NC(c2ccc(C(F)(F)F)cc2)C(C(=O)OC)=C(C)N1C (stereo not drawn),.,.,.,1.0,.,.
CCN(CC)c1ccc(/C=N/NC(=O)CNC(=O)c2ccccn2)cc1,-5.7,-2.6,4.1,6.0*,-7.2,3.5
CC1(C)OC(=O)C(=NNc2ccccc2C(=O)O)C(=O)O1,-9.1,-10.3,-2.8,4.9*,-4.6,2.4
COc1ccc(/C=C2\SC(N3CCCCC3)=NC2=O)cc1,-1.1,-6.4,0.4,5.9*,-5.0,4.7*
Cc1onc(-c2ccccc2)c1C(=O)Nc1nnc(-c2ccncc2)s1,-6.6,0.5,3.4,5.0*,-19.1,4.9*
COc1ccc(-c2cc(C(F)(F)F)nc(SCC(=O)N(C)Cc3cn(C)nc3C)n2)cc1OC,-15.8,-9.8,5.7,6.0*,-7.8,3.9
Cc1ccc(C(=O)N=c2sccn2C)cc1S(=O)(=O)N1CCOCC1,.,12.6,1.2,6.0*,-2.8,3.1
CCCCCNc1nc(NCCCO)c(C#N)c2c1CN(C)CC2,0.2,15.7,-6.7,5.0*,-3.4,1.1
CCc1ccc(/C=C2\SC(N3CCCC3)=NC2=O)cc1,-11.2,-1.4,0.3,4.8*,-4.8,3.3
C[C@H](O)[C@@H]1C(=O)N2CCc3c([nH]c4cccc(-c5ccccc5)c34)[C@@H]2C[C@@H]1N(C)C(=O)c1ccco1,.,.,.,-0.7,.,.
O=C1C2C3C=CC(C3)C2C(=O)N1Cc1cccnc1 (stereo not drawn),5.3,-8.8,-2.1,0.7,-4.4,.
O=C(NNC1=NC2(CCCC2)Cc2ccccc21)c1ccncc1,3.1,6.2,-2.9,4.7*,-5.0,0.8
COc1ccc(OC)c(CN(CC(F)(F)F)S(=O)(=O)c2ccccc2Br)c1,.,.,.,-0.3,.,.
O=C(O)COc1ccccc1/C=N/Nc1ccc(S(=O)(=O)N2CCOCC2)cc1[N+](=O)[O-],-25.6,5.5,8.1,4.9*,-5.4,4.5
O=C(Nc1ccc2nc(-c3ccco3)[nH]c2c1)c1ccco1,-3.0,-0.9,8.3,5.1*,-2.7,3.7
Cc1cnc(C(=O)Nc2cccc3ncccc23)cn1,-7.3,-12.4,4.6,1.4,-11.8,.
CCCCOc1ccc(C(=O)N/C(=C/C=C/c2ccccc2)C(=O)NCCO)cc1,-6.4,3.2,-2.1,4.2,-10.2,.
CN(C)c1ccc(/C=N/NC(=O)c2ccc3c(c2)OCO3)cc1,-9.5,-9.8,2.0,6.9*,-5.4,5.5*
COCCNC(=O)/C(C#N)=C/c1ccc(C)o1,-0.8,1.4,1.5,6.8*,-14.7,3.1
CC(C)C(=O)N1CCN(c2ccc([N+](=O)[O-])c(NC(C)c3ccccc3)c2)CC1 (stereo not drawn),4.3,7.8,-1.0,11.8*,-2.6,7.2*
C[C@@H]1CN(c2ccc(N3CCN(C(=O)OC(C)(C)C)C[C@@H]3C)cc2C#N)CCN1Cc1ccccc1,.,.,.,-0.7,.,.
C=CCCC(=O)N1C[C@H]2CCN(C)[C@H]2C[C@H]1c1ccccc1Br,.,.,.,-0.2,.,.
N#Cc1ccc(S(=O)(=O)N2CCCc3nc(-c4ccccc4)ccc32)cc1,.,.,.,-0.6,.,.
O=C(N/N=C/c1ccc(Br)s1)c1ccccn1,-0.7,27.3,2.1,6.0*,-2.1,7.0*
